Measured values from ChEMBL document CHEMBL1144402, “Effect of a 6-cyano substituent in 14-oxygenated N-methylmorphinans on opioid receptor binding and antinociceptive potency” (J Med Chem, 2005).

Legend:
[1] = target: Delta-type opioid receptor (Rattus norvegicus, UniProt P33533); assay: Displacement of [3H]Ile5,6]-deltorphin II from delta opioid receptor of rat brain membranes; assay type: cell membranes, Membrane
Procedure, shortened: (§1)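 Competitive binding on rat brain membrane preparations with the tritiated radioligand named for each receptor (μ, [3H]DAMGO; δ, [3H][Ile5,6]deltorphin II; κ, [3H]U69,593). Affinity is reported as inhibition constant (Ki).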

[2] = target: Kappa-type opioid receptor (Rattus norvegicus, UniProt P34975); assay: Displacement of[3H]U69,593 from kappa opioid receptor of rat brain membranes; procedure, shortened: as §1
Mu-type opioid receptor = Mu-type opioid receptor (Rattus norvegicus, UniProt P33535); assay: Displacement of [3H][DAMGO] from mu opioid receptor of rat brain membranes; assay type: cell membranes, Membrane; procedure, shortened: as §1
Mus musculus [3] = assay: In vivo analgesic effect of the compound (sc) assessed as antinociceptive potency by hot plate test in mice; assay type: functional
Procedure, shortened: (§2)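 Male ICR mice of 20–30 g, each animal tested only once. Drug given subcutaneously at a minimum of three doses, 6–10 mice per dose. Hot-plate, tail-flick and p-phenylquinone writhing tests were run as modified procedures. Potency is given as the 50% effective dose with 95% confidence limits.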

Mus musculus [4] = assay: In vivo analgesic effect of the compound (sc) assessed as antinociceptive potency by p-phenylquinone writhing test in mice; assay type: functional; procedure, shortened: as §2
Mus musculus [5] = assay: In vivo analgesic effect of the compound (sc) assessed as antinociceptive potency by tail flick test in mice; assay type: functional; procedure, shortened: as §2
Mus musculus [6] = assay: In vivo analgesic effect (sc) assessed as antinociceptive potency by p-phenylquinone writhing test in mice; assay type: functional; procedure, shortened: as §2
Mus musculus [7] = assay: In vivo analgesic effect (sc) assessed as antinociceptive potency by tail flick test in mice; assay type: functional; procedure, shortened: as §2
Mus musculus [8] = assay: In vivo analgesic effect (sc) assessed as antinociceptive potency by hot plate test in mice; assay type: functional; procedure, shortened: as §2

Kappa-type opioid receptor, sequence (P34975 whole entry): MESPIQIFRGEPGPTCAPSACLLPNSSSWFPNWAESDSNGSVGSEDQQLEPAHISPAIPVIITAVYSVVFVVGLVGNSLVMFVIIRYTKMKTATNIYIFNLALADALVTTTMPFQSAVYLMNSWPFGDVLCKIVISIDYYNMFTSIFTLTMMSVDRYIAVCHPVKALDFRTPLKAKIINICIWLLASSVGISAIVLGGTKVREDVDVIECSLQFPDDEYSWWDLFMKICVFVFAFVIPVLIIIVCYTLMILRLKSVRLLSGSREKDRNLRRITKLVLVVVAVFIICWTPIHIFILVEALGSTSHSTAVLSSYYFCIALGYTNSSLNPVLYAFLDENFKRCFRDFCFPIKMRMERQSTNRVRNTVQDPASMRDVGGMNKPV
Mu-type opioid receptor, sequence (P33535 whole entry): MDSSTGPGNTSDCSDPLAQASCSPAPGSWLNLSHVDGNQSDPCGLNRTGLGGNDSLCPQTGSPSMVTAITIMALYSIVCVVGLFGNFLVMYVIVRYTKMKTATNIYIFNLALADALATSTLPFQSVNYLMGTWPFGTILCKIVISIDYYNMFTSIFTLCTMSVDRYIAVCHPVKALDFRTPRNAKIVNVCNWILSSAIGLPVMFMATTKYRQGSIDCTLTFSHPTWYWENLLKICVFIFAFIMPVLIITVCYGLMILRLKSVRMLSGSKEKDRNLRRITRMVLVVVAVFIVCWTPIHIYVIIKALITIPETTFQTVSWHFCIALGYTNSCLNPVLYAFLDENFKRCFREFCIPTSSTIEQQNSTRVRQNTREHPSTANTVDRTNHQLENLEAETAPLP
Delta-type opioid receptor, sequence (P33533 whole entry): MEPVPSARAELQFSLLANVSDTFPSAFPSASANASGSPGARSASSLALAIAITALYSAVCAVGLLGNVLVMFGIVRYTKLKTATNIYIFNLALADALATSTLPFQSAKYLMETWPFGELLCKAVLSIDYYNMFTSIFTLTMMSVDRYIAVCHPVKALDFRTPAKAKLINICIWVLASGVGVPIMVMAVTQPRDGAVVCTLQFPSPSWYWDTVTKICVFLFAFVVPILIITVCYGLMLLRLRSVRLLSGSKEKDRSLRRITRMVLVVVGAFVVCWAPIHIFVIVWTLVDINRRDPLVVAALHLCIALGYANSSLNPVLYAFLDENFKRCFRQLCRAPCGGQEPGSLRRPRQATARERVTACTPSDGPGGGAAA

Structure (SMILES)	Ki [1]	Ki [2]	Ki (Mu-type opioid receptor)	ED50 (Mus musculus [3])	ED50 (Mus musculus [4])	ED50 (Mus musculus [5])	ED50 (Mus musculus [6])	ED50 (Mus musculus [7])	ED50 (Mus musculus [8])
COc1ccc2c(c1O)[C@]13CCN(C)[C@H](C2)[C@]1(OC)CCC(=O)C3	180 nM	592 nM	4.65 nM	0.29 mg/kg					
COc1ccc2c(c1OC)[C@]13CCN(C)[C@H](C2)[C@]1(O)CCC(=O)C3	91.6 nM	693 nM	3.88 nM	0.14 mg/kg					
COc1ccc2c(c1O)[C@]13CCN(C)[C@H](C2)[C@]1(O)CCC(=O)C3	881 nM	763 nM	32.6 nM	2.6 mg/kg					
COc1ccc2c(c1OC)[C@@]13C=C(C#N)CC[C@@]1(O)[C@@H](C2)N(C)CC3	107 nM	364 nM	2.44 nM	0.15 mg/kg	0.026 mg/kg	0.018 mg/kg			
COc1ccc2c(c1O)[C@@]13C=C(C#N)CC[C@@]1(OC)[C@@H](C2)N(C)CC3	197 nM	378 nM	5.38 nM	0.25 mg/kg	0.11 mg/kg	0.21 mg/kg			
COc1ccc2c3c1O[C@H]1C(=O)CC[C@@]4(O)[C@@H](C2)N(C)CC[C@]314 [OXYCODONE]							0.38 mg/kg	0.94 mg/kg	1.37 mg/kg
COc1ccc2c(c1O)[C@@]13C=C(C#N)CC[C@@]1(O)[C@@H](C2)N(C)CC3	498 nM	1650 nM		0.5 mg/kg	0.18 mg/kg	1.88 mg/kg			
